Series [1] has as its system A10. Nature of the series: Antitumor activity against rat A10 cells assessed as loss of cellular microtubule after 18 hrs by indirect immunofluorescence. In kind it is functional, cell-based. To be noted: A10, 18 h. Put shortly:
(§1)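 Rat A-10 cells were plated on glass coverslips and left to attach and grow for at least 24 h. Drug was then added for 18 h. Cells were fixed and cellular microtubules were visualised by indirect immunofluorescence.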

The subject of a further series is KB. Description: Cytotoxicity against human KB cells. In kind it is functional, cell-based. In short, it runs like this: (§2)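 In vitro cytotoxicity was read out by the sulforhodamine B (SRB) assay, and IC50 values were derived from it.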
For another series, the system named is LoVo. Description: Cytotoxicity against human LoVo cells. In kind it is functional, cell-based. Put shortly: as §2
Series [2] has as its system A10. Nature of the series: Antitumor activity against rat A10 cells assessed as total loss of cellular microtubule at 0.75 nM after 18 hrs by indirect immunofluorescence. The format is functional, cell-based. In short, it runs like this:
as §1

The subject of series [3] is A10. Description: Antitumor activity against rat A10 cells assessed as total loss of cellular microtubule at 2.5 nM after 18 hrs by indirect immunofluorescence. The format is functional, cell-based.
Series [4] is described as follows: Antitumor activity against adriamycin-resistant early stage mouse M17/ADR cell implanted in mouse at 2.8 mg/kg, iv total dosing schedule on day 1 and day 4,7,8. The format is functional. Put shortly:
(§3)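 Mice bearing early-stage subcutaneously implanted solid tumours; treatment given intravenously. Activity expressed as T/C and as log kill, (T − C)/(3.32·Td). T and C are the median days for treated and control tumours to reach 750-1000 mg. Td is the tumour volume doubling time.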

Series [5] can be described thus: Antitumor activity against drug-insensitive mouse 16/C cell implanted in mouse at 1.25 mg/kg, iv total dosing schedule on day 1 and day 4 to 6. In kind it is functional. Put shortly:
as §3

For series [6], the system named is Mus musculus. Nature of the series: Liver toxicity in iv dosed mouse. In kind it is organism-based. The note with it: in vivo.
In series [7] the test system is Mus musculus. Description: Gastro intestinal toxicity in iv dosed mouse. In kind it is organism-based. The note with it: in vivo.
For a further series, the system named is MC-38. Description: Antitumor activity against drug-insensitive mouse C38 cell implanted in mouse at 3 mg/kg, iv total dosing schedule on day 3. The format is functional. Put shortly: as §3
For series [8], the system named is Mus musculus. Nature of the series: Toxicity in iv dosed mouse assessed as local tissue damage. In kind it is organism-based. The note with it: in vivo.
Series [9] relates to Mus musculus. Description: Toxicity in iv dosed mouse on 1 day. In kind it is organism-based. The note with it: in vivo, 24 h. Put shortly:
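Mice received a single intravenous injection on day 1 at 1.0 or 1.4 mg/kg, and lethality was recorded.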

A short description of series [10]: Antitumor activity against adriamycin-resistant early stage mouse M16/C/ADR cell implanted in mouse at 3.15 mg/kg, iv total dosing schedule on day 1 and day 3, 5 to 9. In kind it is functional. Put shortly:
as §3

The subject of series [11] is A10. Nature of the series: Antitumor activity against rat A10 cells assessed as total loss of cellular microtubule at 150 nM after 18 hrs by indirect immunofluorescence. In kind it is functional, cell-based.

Activity calls are given as the source filed them. The calls are words filed in the database; no cut-off is given here.

What is called EC50 is the concentration giving half of the maximal effect. For orientation: IC50 means the point on the concentration scale where inhibition reaches its midpoint. For the molecule `CC[C@H](C)[C@@H]([C@@H](CC(=O)N1CCC[C@H]1[C@H](OC)[C@@H](C)C(=O)N[C@@H](Cc1ccccc1)c1nccs1)OC)N(C)C(=O)[C@@H](NC(=O)[C@H](C(C)C)N(C)C)C(C)C` (stereo in doubt; 1) [DOLASTATIN-10], the EC50 with A10 [1] turned out to be 0.25 nM. Further, the IC50 with KB (Homo sapiens, KB) came to 0.052 nM; with LoVo (Homo sapiens, LoVo), 0.076 nM.
For `CC[C@H](C)[C@@H]([C@@H](CC(=O)N1CCC[C@H]1[C@H](OC)[C@@H](C)C(=O)N[C@@H](Cc1ccccc1)c1nccs1)OC)N(C)C(=O)[C@@H](NC(=O)[C@H](C(C)C)N(C)C)C(C)C` (stereo in doubt) [DOLASTATIN-10], the figures for the half-maximal inhibitory concentration (IC50) in the series on KB (kb) and in the series with LoVo (lovo) were 0.041 nM and 0.066 nM, respectively.
Consider `CC[C@H](C)[C@@H]([C@@H](CC(=O)N1CCC[C@H]1[C@H](OC)[C@@H](C)C(=O)N[C@@H](Cc1ccccc1)c1nccs1)OC)N(C)C(=O)[C@@H](NC(=O)[C@H](C(C)C)N(C)C)C(C)C` (stereo in doubt; 1), for which the result in the series on A10 [2] was Active.
As usually defined, the T/C is the ratio of treated to control. In the case of `CC[C@H](C)[C@@H]([C@@H](CC(=O)N1CCC[C@H]1[C@H](OC)[C@@H](C)C(=O)N[C@@H](Cc1ccccc1)c1nccs1)OC)N(C)C(=O)[C@@H](NC(=O)[C@H]([C@@H](C)CC)N(C)C)C(C)C` [SYMPLOSTATIN 1], in the series with A10 [3], the result was Active. The EC50 with A10 [1] was 0.6 nM. Moreover, the half-inhibitory concentration (IC50) with KB (Homo sapiens, KB) is 0.15 nM; in the series with LoVo (Homo sapiens, LoVo) it was 0.34 nM. The T/C in series [4] stood at 32%; in series [5], 0%; with MC-38 it was 0%; in series [10] it was 36%. The Activity entry with Mus musculus [6], in the series with Mus musculus [7] and in the series with Mus musculus [8] was “Toxic” throughout. For the same molecule, the LD20 in the series with Mus musculus [9] was 1 mg/kg. This molecule returned an LD60 in the series on Mus musculus [9] of 1.4 mg/kg.
`CC[C@]1(O)C[C@@H]2CN(CCc3c([nH]c4ccccc34)[C@@](C(=O)OC)(c3cc4c(cc3OC)N(C)[C@H]3[C@@](O)(C(=O)OC)[C@H](OC(C)=O)[C@]5(CC)C=CCN6CC[C@]43[C@@H]65)C2)C1`: in the series on A10 [11], the result was Active.

For the origin of these results see ChEMBL document CHEMBL1155721, “Isolation of dolastatin 10 from the marine cyanobacterium Symploca species VP642 and total stereochemistry and biological evaluation of its analogue symplostatin 1” (J Nat Prod, 2001).
